Measurements: ChEMBL document CHEMBL5331127, “Discovery of ARD-2051 as a Potent and Orally Efficacious Proteolysis Targeting Chimera (PROTAC) Degrader of Androgen Receptor for the Treatment of Advanced Prostate Cancer” (J Med Chem, 2023)

Experiments:
[1] = biological target: T1, Androgen receptor (Homo sapiens) (UniProt P10275); assay: Induction of androgen receptor degradation in human VCaP cells at 1 uM after 24 hrs by Western blotting analysis relative to control; type: cell-based
T1 sequence (whole entry): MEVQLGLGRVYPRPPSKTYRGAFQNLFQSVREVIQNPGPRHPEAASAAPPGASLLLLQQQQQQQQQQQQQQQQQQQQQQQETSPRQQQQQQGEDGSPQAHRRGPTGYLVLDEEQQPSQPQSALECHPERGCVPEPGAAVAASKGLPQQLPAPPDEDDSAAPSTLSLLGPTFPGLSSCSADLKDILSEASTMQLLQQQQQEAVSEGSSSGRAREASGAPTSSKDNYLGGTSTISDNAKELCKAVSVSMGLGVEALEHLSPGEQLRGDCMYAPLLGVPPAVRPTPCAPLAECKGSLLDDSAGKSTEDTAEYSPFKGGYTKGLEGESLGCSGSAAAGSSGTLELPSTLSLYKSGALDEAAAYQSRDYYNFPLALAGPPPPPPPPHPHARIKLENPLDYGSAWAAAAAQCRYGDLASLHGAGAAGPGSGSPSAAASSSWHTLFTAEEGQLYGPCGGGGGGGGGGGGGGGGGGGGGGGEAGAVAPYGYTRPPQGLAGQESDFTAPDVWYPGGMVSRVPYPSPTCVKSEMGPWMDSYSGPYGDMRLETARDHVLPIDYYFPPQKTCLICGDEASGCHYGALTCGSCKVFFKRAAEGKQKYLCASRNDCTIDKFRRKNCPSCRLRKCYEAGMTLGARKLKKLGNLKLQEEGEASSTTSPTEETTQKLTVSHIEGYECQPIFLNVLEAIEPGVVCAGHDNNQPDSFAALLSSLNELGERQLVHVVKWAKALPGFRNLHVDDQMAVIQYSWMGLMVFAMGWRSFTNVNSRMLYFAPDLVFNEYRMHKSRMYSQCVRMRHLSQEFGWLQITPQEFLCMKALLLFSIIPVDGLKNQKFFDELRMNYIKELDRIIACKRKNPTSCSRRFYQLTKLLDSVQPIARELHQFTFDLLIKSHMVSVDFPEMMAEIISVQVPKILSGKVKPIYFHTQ
Outline: (§1)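 VCaP cells treated for 24 h at 10, 100 or 1000 nM. AR protein measured by Western blotting.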

[2] = biological target: T1, Androgen receptor (Homo sapiens); assay: Induction of androgen receptor degradation in human VCaP cells at 0.1 uM after 24 hrs by Western blotting analysis relative to control; type: cell-based; outline: as §1
[3] = biological target: T1, Androgen receptor (Homo sapiens); assay: Induction of androgen receptor degradation in human VCaP cells at 0.01 uM after 24 hrs by Western blotting analysis relative to control; type: cell-based; outline: as §1
[4] = Drug concentration in ICR mouse plasma at 10 mg/kg, po measured after 3 hrs; type: ADME, organism-based
Outline: (§2)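 Mice given a single 10 mg/kg dose by oral gavage, 3 mice per time point. Plasma drug levels measured at 1, 3, 6 and 24 h; mean ± SD reported.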

[5] = Drug concentration in ICR mouse plasma at 10 mg/kg, po measured after 6 hrs; type: ADME, organism-based; outline: as §2
[6] = Drug concentration in ICR mouse plasma at 10 mg/kg, po measured after 1 hr; type: ADME, organism-based; outline: as §2

SMILES | Activity [1] [%] | Activity [2] [%] | Activity [3] [%] | concentration at 3 h [4] [ng/mL] | concentration at 6 h [5] [ng/mL] | concentration at 1 h [6] [ng/mL]
N#Cc1ccc(N2CCC3(CCN(c4ccc(C(=O)N5CCCN(C6CCN(c7ccc8c(c7)C(=O)N(C7CCC(=O)NC7=O)C8=O)CC6)CCC5)cc4)CC3)C2)cc1Cl (stereo not drawn) | 54 | 54 | < 5 | – | – | –
N#Cc1ccc(N2CCC3(CCN(c4ccc(C(=O)N5CC6(C5)CN(C5CN(c7ccc8c(c7)C(=O)N(C7CCC(=O)NC7=O)C8=O)C5)C6)cc4)CC3)C2)cc1Cl (stereo not drawn) | 81 | 62 | 22 | – | – | –
C[C@@H]1N(c2ccc(C#N)c(Cl)c2)CCC12CCN(c1ccc(C(=O)N3CCN(C4CN(c5ccc6c(c5)C(=O)N(C5CCC(=O)NC5=O)C6=O)C4)CC3)cc1)CC2 (stereo partly drawn) | > 95 | > 95 | 84 | – | – | –
C[C@H]1CC2(CCN(c3ccc(C(=O)N4CCN(C5(C#N)CN(c6ccc7c(c6)C(=O)N(C6CCC(=O)NC6=O)C7=O)C5)CC4)cc3)CC2)CN1c1ccc(C#N)c(Cl)c1 (stereo partly drawn) | 88 | 93 | 81 | – | – | –
N#Cc1ccc(N2CCC3(CCN(c4ccc(C(=O)N5CCN(C6CCN(c7ccc8c(c7)C(=O)N(C7CCC(=O)NC7=O)C8=O)CC6)CC5)cc4)CC3)C2)cc1Cl (stereo not drawn) | 95 | 74 | 24 | – | – | –
C[C@H]1CC2(CCN(c3ccc(C(=O)N4CCN(CC5CN(c6ccc7c(c6)C(=O)N(C6CCC(=O)NC6=O)C7=O)C5)CC4)cc3)CC2)CN1c1ccc(C#N)c(Cl)c1 (stereo partly drawn) | > 95 | > 95 | > 90 | – | – | –
C[C@H]1CC2(CCN(c3ccc(C(=O)N4CCC(C5CN(c6ccc7c(c6)C(=O)N(C6CCC(=O)NC6=O)C7=O)C5)CC4)cc3)CC2)CN1c1ccc(C#N)c(Cl)c1 (stereo partly drawn) | 92 | 64 | 12 | – | – | –
C[C@H]1CC2(CCN(c3ccc(C(=O)N4CCC(N5CCN(c6ccc7c(c6)C(=O)N(C6CCC(=O)NC6=O)C7=O)CC5)CC4)cc3)CC2)CN1c1ccc(C#N)c(Cl)c1 (stereo partly drawn) | > 95 | > 95 | 78 | – | – | –
N#Cc1ccc(N2CCC3(CCN(c4ccc(C(=O)N5CCCN(C6CN(c7ccc8c(c7)C(=O)N(C7CCC(=O)NC7=O)C8=O)C6)CC5)cc4)CC3)C2)cc1Cl (stereo not drawn) | 87 | 70 | 39 | – | – | –
C[C@H]1CC2(CCN(c3ccc(C(=O)N4CCN(C5CN(c6ccc7c(c6)C(=O)N(C6CCC(=O)NC6=O)C7=O)C5)CC4)cc3)CC2)CN1c1ccc(C#N)c(C(F)F)c1 (stereo partly drawn) | > 95 | > 95 | > 90 | – | – | –
N#Cc1ccc(N2CCC3(CCN(c4ccc(C(=O)N5CCN(CC6CCN(c7ccc8c(c7)C(=O)N(C7CCC(=O)NC7=O)C8=O)CC6)CC5)cc4)CC3)C2)cc1Cl (stereo not drawn) | > 95 | 80 | 24 | – | – | –
N#Cc1ccc(N2CCC3(CCN(c4ccc(C(=O)N5CCCN(C6CCN(c7ccc8c(c7)C(=O)N(C7CCC(=O)NC7=O)C8=O)CC6)CC5)cc4)CC3)C2)cc1Cl (stereo not drawn) | 92 | 80 | 45 | – | – | –
C[C@H]1CC2(CCN(c3ccc(C(=O)N4CCN(CC5CCN(c6ccc7c(c6)C(=O)N(C6CCC(=O)NC6=O)C7=O)CC5)CC4)cc3)CC2)CN1c1ccc(C#N)c(Cl)c1 (stereo partly drawn) | > 95 | > 95 | > 90 | – | – | –
C[C@H]1CC2(CCN(c3ccc(C(=O)N4C[C@H]5C[C@@H]4CN5C4CN(c5ccc6c(c5)C(=O)N(C5CCC(=O)NC5=O)C6=O)C4)cc3)CC2)CN1c1ccc(C#N)c(Cl)c1 (stereo partly drawn) | 95 | 93 | 54 | – | – | –
C[C@H]1N(c2ccc(C#N)c(Cl)c2)CCC12CCN(c1ccc(C(=O)N3CCN(C4CN(c5ccc6c(c5)C(=O)N(C5CCC(=O)NC5=O)C6=O)C4)CC3)cc1)CC2 (stereo partly drawn) | 91 | 68 | 46 | – | – | –
N#Cc1ccc(N2CCC3(CCN(c4ccc(C(=O)N5CC6CC(C5)CN(C5CCN(c7ccc8c(c7)C(=O)N(C7CCC(=O)NC7=O)C8=O)CC5)C6)cc4)CC3)C2)cc1Cl (stereo not drawn) | 90 | 80 | 23 | – | – | –

SMILES | Activity [1] [%] | Activity [2] [%] | Activity [3] [%] | concentration at 3 h [4] [ng/mL] | concentration at 6 h [5] [ng/mL] | concentration at 1 h [6] [ng/mL]
C[C@@H]1CC2(CCN(c3ccc(C(=O)N4CCN(C5CN(c6ccc7c(c6)C(=O)N(C6CCC(=O)NC6=O)C7=O)C5)CC4)cc3)CC2)CN1c1ccc(C#N)c(Cl)c1 (stereo partly drawn) | > 95 | 93 | 66 | – | – | –
C[C@H]1CC2(CCN(c3ccc(C(=O)N4CCC(CN5CCN(c6ccc7c(c6)C(=O)N(C6CCC(=O)NC6=O)C7=O)CC5)CC4)cc3)CC2)CN1c1ccc(C#N)c(Cl)c1 (stereo partly drawn) | > 95 | > 95 | 81 | – | – | –
C[C@H]1CC2(CCN(c3ccc(C(=O)N4CCN(C5CN(c6ccc7c(c6)C(=O)N(C6CCC(=O)NC6=O)C7=O)C5)CC4)cc3)CC2)CN1c1ccc(C#N)c(F)c1 (stereo partly drawn) | > 95 | > 95 | > 90 | 146 | 91 | 134
N#Cc1ccc(N2CCC3(CCN(c4ccc(C(=O)N5CCC6(C5)CN(C5CCN(c7ccc8c(c7)C(=O)N(C7CCC(=O)NC7=O)C8=O)CC5)C6)cc4)CC3)C2)cc1Cl (stereo not drawn) | 82 | 60 | 20 | – | – | –
N#Cc1ccc(N2CCC3(CCN(c4ccc(C(=O)N5CCN(C6CN(c7ccc8c(c7)C(=O)N(C7CCC(=O)NC7=O)C8=O)C6)CC5)cc4)CC3)C2)cc1Cl (stereo not drawn) | > 95 | > 95 | 78 | – | – | –
N#Cc1ccc(N2CCC3(CCN(c4ccc(C(=O)N5CCN(CC6CN(c7ccc8c(c7)C(=O)N(C7CCC(=O)NC7=O)C8=O)C6)CC5)cc4)CC3)C2)cc1Cl (stereo not drawn) | 85 | 81 | 30 | – | – | –
N#Cc1ccc(N2CCC3(CCN(C(=O)c4ccc(C(=O)N5CCN(CC6CCN(c7ccc8c(c7)C(=O)N(C7CCC(=O)NC7=O)C8=O)CC6)CC5)cc4)CC3)C2)cc1Cl (stereo not drawn) | 33 | < 5 | < 5 | – | – | –
C[C@H]1CC2(CCN(c3ccc(C(=O)N4CCN(C5CCN(c6ccc7c(c6)C(=O)N(C6CCC(=O)NC6=O)C7=O)CC5)CC4)cc3)CC2)CN1c1ccc(C#N)c(Cl)c1 (stereo partly drawn) | > 95 | > 95 | > 90 | 208 | 104 | 238
N#Cc1ccc(N2CCC3(CCN(c4ccc(C(=O)N5CCC(N6CCN(c7ccc8c(c7)C(=O)N(C7CCC(=O)NC7=O)C8=O)CC6)CC5)cc4)CC3)C2)cc1Cl (stereo not drawn) | > 95 | 20 | 37 | – | – | –
C[C@H]1CC2(CCN(c3ccc(C(=O)N4CCN(C5CN(c6ccc7c(c6)C(=O)N(C6CCC(=O)NC6=O)C7=O)C5)CC4)cc3)CC2)CN1c1cnc(C#N)c(C(F)(F)F)c1 (stereo partly drawn) | > 95 | > 95 | > 90 | 678 | 451 | 571
C[C@H]1CC2(CCN(c3ccc(C(=O)N4CC(N5CCN(c6ccc7c(c6)C(=O)N(C6CCC(=O)NC6=O)C7=O)CC5)C4)cc3)CC2)CN1c1ccc(C#N)c(Cl)c1 (stereo partly drawn) | > 95 | > 95 | > 90 | – | – | –
C[C@H]1CC2(CCN(c3ccc(C(=O)N4CC5(C4)CN(c4ccc6c(c4)C(=O)N(C4CCC(=O)NC4=O)C6=O)C5)cc3)CC2)CN1c1ccc(C#N)c(Cl)c1 (stereo partly drawn) | > 95 | > 95 | 79 | – | – | –
N#Cc1ccc(N2CCC3(CCN(c4ccc(C(=O)N5CC6(C5)CN(C5CCN(c7ccc8c(c7)C(=O)N(C7CCC(=O)NC7=O)C8=O)CC5)C6)cc4)CC3)C2)cc1Cl (stereo not drawn) | 73 | 46 | < 5 | – | – | –
C[C@H]1CC2(CCN(c3ccc(C(=O)N4C[C@@H]5C[C@H]4CN5C4CN(c5ccc6c(c5)C(=O)N(C5CCC(=O)NC5=O)C6=O)C4)cc3)CC2)CN1c1ccc(C#N)c(Cl)c1 (stereo partly drawn) | > 95 | > 95 | > 90 | – | – | –
C[C@H]1CC2(CCN(c3ccc(C(=O)N4CCN(C5CN(c6ccc7c(c6)C(=O)N(C6CCC(=O)NC6=O)C7=O)C5)CC4)cc3)CC2)CN1c1ccc(C#N)c(C(F)(F)F)c1 (stereo partly drawn) | > 95 | > 95 | > 90 | 56 | 29 | 31
N#Cc1ccc(N2CCC3(CCN(C(=O)c4ccc(N5CCN(C6CCN(c7ccc8c(c7)C(=O)N(C7CCC(=O)NC7=O)C8=O)CC6)CC5)cc4)CC3)C2)cc1Cl (stereo not drawn) | 56 | 43 | < 5 | – | – | –
